Reference: ChEMBL document CHEMBL1133105, “Antimalarial, antitrypanosomal, and antileishmanial activities and cytotoxicity of bis(9-amino-6-chloro-2-methoxyacridines): influence of the linker” (J Med Chem, 2000)

Legend:
[1] = test system: Leishmania infantum; experiment: Percentage of activity against Leishmania infantum at 6.25 uM; Toxic upon mouse primary peritoneal macrophages; format: functional, organism-based
Method in brief: (§1)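 Starch-stimulated mouse peritoneal macrophages, 30 000/well, infected after 24 h with spleen-derived L. infantum amastigotes (10:1) together with 2-fold drug dilutions (12.5–1.56 µM). Incubated 7 days at 37 °C, 5% CO2. Wright-stained slides scored microscopically as % reduction of total parasite load or of infected macrophages. Uninfected treated cultures judged microscopically for macrophage toxicity.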

[2] = test system: Plasmodium falciparum; experiment: Parasite growth inhibition against Plasmodium falciparum W2; format: functional, organism-based
Method in brief: (§2)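 Asynchronous cultures of each strain on human erythrocytes (0.5% parasitemia, 1% final hematocrit) were exposed to serially diluted drug for 24 h at 37 °C. Then 0.5 µCi [3H]hypoxanthine per well was added for 24 h. Incorporation was compared with a drug-free control on the same plate. IC50 was taken from the concentration-response curve as the mean of several independent experiments. DMSO was at most 0.1%.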

[3] = test system: Plasmodium falciparum; experiment: Parasite growth inhibition against Plasmodium falciparum FCR3; format: functional, organism-based; method in brief: as §2
[4] = test system: Plasmodium falciparum; experiment: Parasite growth inhibition against Plasmodium falciparum GP1; format: functional, organism-based; method in brief: as §2
[5] = test system: Plasmodium falciparum; experiment: Parasite growth inhibition against Plasmodium falciparum K1; format: functional, organism-based; method in brief: as §2
[6] = test system: Trypanosoma brucei; experiment: Percentage of activity against Trypanosoma brucei at 1.56 uM; format: functional
Method in brief: (§3)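 Bloodstream-form T. brucei in HMI-9 medium, 10 000 parasites/well, exposed to 12.5, 6.25, 3.13 and 1.56 µM drug for 4 days. Read-out is % inhibition of parasite multiplication. Macrophage toxicity judged on mouse primary peritoneal macrophages.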

[7] = test system: Leishmania infantum; experiment: Percentage of activity against Leishmania infantum at 12.5 uM Concentration; Toxic upon mouse primary peritoneal macrophages; format: functional, organism-based; method in brief: as §1
[8] = test system: Trypanosoma cruzi; experiment: In Vitro evaluation for the percentage of activity towards Trypanosoma cruzi at 6.25 uM Concentration; Toxic upon mouse primary peritoneal macrophages; format: functional, organism-based
Method in brief: (§4)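 Mouse peritoneal macrophages, 30 000/well, infected after 24 h with about 100 000 T. cruzi trypomastigotes per well plus 2-fold drug dilutions (12.5–1.56 µM). Incubated 4 days at 37 °C, 5% CO2. Methanol-fixed, Giemsa-stained and scored microscopically as % reduction of total parasite load (free trypomastigotes plus intracellular amastigotes) versus untreated controls.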

[9] = test system: Trypanosoma cruzi; experiment: Percentage of activity against Trypanosoma cruzi at 1.56 uM; format: functional; method in brief: as §4
[10] = test system: Trypanosoma cruzi; experiment: Percentage of activity against Trypanosoma cruzi at 3.13 uM; format: functional; method in brief: as §4
[11] = test system: MRC5; experiment: Cytotoxicity on MRC-5 cells at 25 uM; format: functional; settings: Homo sapiens
Method in brief: (§5)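 MRC-5 human diploid embryonic lung cells seeded at 5 000/well, washed after 24 h, then given 2-fold drug dilutions (25, 12.5, 6.25, 3.13 µM) in RPMI + 5% FCS, final DMSO below 0.5%. Incubated 7 days at 37 °C, 5% CO2. MTT colorimetric read-out, scored as % reduction of absorbance at 540 nm versus untreated controls.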

[12] = test system: Plasmodium falciparum; experiment: Parasite growth inhibition against Plasmodium falciparum FCM29; format: functional, organism-based; method in brief: as §2
[13] = test system: Trypanosoma brucei; experiment: Percentage of activity against Trypanosoma brucei at 3.13 uM; format: functional; method in brief: as §3
[14] = test system: MRC5; experiment: Cytotoxicity on MRC-5 cells at 12.5 uM; format: functional; settings: Homo sapiens; method in brief: as §5
[15] = test system: Leishmania infantum; experiment: Percentage of activity against Leishmania infantum at 1.56 uM; format: functional; method in brief: as §1
[16] = test system: Trypanosoma brucei; experiment: Percentage of activity against Trypanosoma brucei at 6.25 uM; format: functional; method in brief: as §3
[17] = test system: Plasmodium falciparum; experiment: Parasite growth inhibition against Plasmodium falciparum F32A; format: functional, organism-based; method in brief: as §2
[18] = test system: MRC5; experiment: Cytotoxicity on MRC-5 cells at 3.13 uM; format: functional; settings: Homo sapiens; method in brief: as §5
[19] = test system: Leishmania infantum; experiment: Percentage of activity against Leishmania infantum at 3.13 uM; format: functional; method in brief: as §1
[20] = test system: MRC5; experiment: Cytotoxicity on MRC-5 cells at 6.25 uM; format: functional; settings: Homo sapiens; method in brief: as §5
[21] = test system: Trypanosoma cruzi; experiment: Percentage of activity against Trypanosoma cruzi at 12.5 uM; Toxic upon mouse primary peritoneal macrophages; format: functional, organism-based; method in brief: as §4
[22] = test system: Plasmodium falciparum; experiment: Growth inhibition of chloroquine-sensitive Plasmodium falciparum 3D7
[23] = test system: Plasmodium falciparum; experiment: In vitro sensitivity for Plasmodium falciparum FcB1R; format: functional, organism-based
Method in brief: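 Asynchronous P. falciparum cultures in human erythrocytes (0.5% parasitemia, 1% haematocrit) exposed to serially diluted drug for 24 h at 37 °C. [3H]hypoxanthine (0.5 µCi/well) then added for a further 24 h. Uptake compared with drug-free controls on the same plate. IC50 taken from the concentration–response curve, averaged over independent experiments. DMSO ≤0.1%.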

[24] = test system: Trypanosoma cruzi; experiment: In Vitro evaluation for the percentage of activity towards Trypanosoma cruzi at 3.13 uM Concentration; Toxic upon mouse primary peritoneal macrophages; format: functional, organism-based; method in brief: as §4
[25] = test system: Leishmania infantum; experiment: In Vitro evaluation for the percentage of activity towards Leishmania infantum at 1.56 uM Concentration; Toxic upon mouse primary peritoneal macrophages; format: functional, organism-based; method in brief: as §1
[26] = test system: Trypanosoma brucei; experiment: Percentage of activity against Trypanosoma brucei at 12.5 uM; format: functional; method in brief: as §3
[27] = test system: Leishmania infantum; experiment: In Vitro evaluation for the percentage of activity towards Leishmania infantum at 3.13 uM Concentration; Toxic upon mouse primary peritoneal macrophages; format: functional, organism-based; method in brief: as §1
[28] = test system: Leishmania infantum; experiment: Percentage of activity against Leishmania infantum 6.25 uM; format: functional; method in brief: as §1
[29] = test system: Trypanosoma cruzi; experiment: Percentage of activity against Trypanosoma cruzi at 6.25 uM Concentration; format: functional; method in brief: as §4

Row | SMILES | Cytotoxicity [1] | IC50 [2] | IC50 [4] | IC50 [5] | Percent inhibition of parasite multiplication [6] | Cytotoxicity [7] | Cytotoxicity [8] | Parasite load reduction [9] | Reduction of T. cruzi parasite load [10] | cytotoxicity at 25 µM [11] | IC50 [12] | Parasite growth inhibition [13] | cytotoxicity at 12.5 µM [14] | Antileishmanial activity (% reduction of parasite load) [15] | Inhibition of parasite multiplication [16] | IC50 [17] | cytotoxicity at 3.13 µM [18] | cytotoxicity at 6.25 µM [20] | Cytotoxicity [21] | IC50 [23] | further results
1 | COc1ccc2nc3cc(Cl)ccc3c(NCCCN(CCCNc3c4ccc(Cl)cc4nc4ccc(OC)cc34)C(=O)[C@@H](C)NC(=O)OC(C)(C)C)c2c1 | Toxic | 0.018 µM | 0.066 µM | 0.023 µM | 100% | Toxic | Toxic | 60% | 95% | 100% | 0.011 µM | 100% | 84% | 95% | 100% | 0.089 µM | 81% | 84% | Toxic | 0.033 µM | IC50 [3]: 0.032 µM; Percent antileishmanial activity (reduction of parasite load) [19]: 99%; IC50 [22]: 0.057 µM
2 | COc1ccc2nc3cc(Cl)ccc3c(NCCCCNc3c4ccc(Cl)cc4nc4ccc(OC)cc34)c2c1 | Toxic |  |  |  | 100% | Toxic | Toxic | 90% |  | 100% |  | 100% | 100% |  | 100% |  | 100% | 100% | Toxic | 0.018 µM | Cytotoxicity [24]: Toxic; Cytotoxicity [25]: Toxic; Inhibition of parasite multiplication [26]: 100%; Cytotoxicity [27]: Toxic
3 | COc1ccc2nc3cc(Cl)ccc3c(NCCCN(CCCNc3c4ccc(Cl)cc4nc4ccc(OC)cc34)C(=O)C(C)NC(=O)OC(C)(C)C)c2c1 (stereo unspecified) |  | 0.01 µM | 0.035 µM | 0.012 µM | 100% | Toxic |  | 0% | 40% | 100% | 0.011 µM | 100% | 100% | 40% | 100% | 0.066 µM | 0% | 100% | Toxic | 0.031 µM | Antileishmanial activity (% reduction of parasite load) [28]: 95%; Reduction of T. cruzi parasite load [29]: 90%; Percent antileishmanial activity (reduction of parasite load) [19]: 60%; IC50 [22]: 0.022 µM; Inhibition of parasite multiplication [26]: 100%
4 | COc1ccc2nc3cc(Cl)ccc3c(NCCCN(CCCNc3c4ccc(Cl)cc4nc4ccc(OC)cc34)C(=O)C(NC(=O)OC(C)(C)C)C(C)C)c2c1 (stereo unspecified) | Toxic | 0.04 µM | 0.083 µM | 0.036 µM | 100% | Toxic | Toxic | 70% | 90% | 60% | 0.016 µM | 100% | 59% | 95% | 100% | 0.057 µM | 43% | 54% | Toxic | 0.025 µM | IC50 [3]: 0.022 µM; Percent antileishmanial activity (reduction of parasite load) [19]: 99%; IC50 [22]: 0.049 µM
